32 compounds from ChEMBL document CHEMBL2440094, “Thiazolidinone-peptide hybrids as dengue virus protease inhibitors with antiviral activity in cell culture” (J Med Chem, 2013) can be followed below.

As usually defined, the inhibition is the share of the control response that was lost under treatment. In general, EC50 refers to the concentration at which the effect is half-maximal.

Structures are written as SMILES. The source made the active and inactive calls. No cut-off for these calls is given here. A value given as a limit tells only on which side of the number the result lay.

In series [1] the target is Prothrombin (Homo sapiens) (UniProt P00734). Put plainly: Inhibition of thrombin (unknown origin) using Boc-Val-Pro-Arg-AMC as substrate at 25 uM after 10 mins by continuous fluorimetric assay. The method in brief:
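Thrombin (10 nM) preincubated 15 min with inhibitor (25 μM final) in 50 mM Tris-HCl pH 7.5, 150 mM NaCl, 0.05% Tween 20. Boc-Val-Pro-Arg-AMC then added to 50 μM (Km 16 μM). Fluorescence (ex 355 nm, em 460 nm) followed for 10 min as slope. Triplicate; percent inhibition versus no-inhibitor control.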

In another series the test system is Dengue virus. Put plainly: Inhibition of Dengue virus NS2B-NS3 protease expressed in Escherichia coli BL 21 (DE3) using Abz-Nle-Lys-Arg-Arg-Ser-3-(NO2)Tyr as substrate at 50 uM after 15 mins.
The subject of another series is West Nile virus. Put plainly: Inhibition of West Nile virus NS2B-NS3 protease expressed in Escherichia coli BL 21 (DE3) using Abz-Gly-Leu-Lys-Arg-Gly-Gly-3-(NO2)Tyr as substrate at 50 uM after 15 mins.
A short description of series [2]: Permeability of the compound by PAMPA. Particulars: read-out: permeability. In kind it is ADME. The method in brief: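 PAMPA with precoated trilayer lipid/oil/lipid membranes, donor wells holding 200 μM compound in PBS pH 7.4 (2% DMSO final), in triplicate. Incubated 5 h at room temperature. Donor and acceptor concentrations determined by UV plate reader or HPLC-UV against calibration curves. Pe and mass retention R calculated.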
(PAMPA measures passive passage across an artificial lipid membrane.)

The subject of the next series is dengue virus type 2. Put plainly: Antiviral activity against Dengue virus 2 infected in human Huh-7 cells assessed as inhibition of viral replication after 48 hrs by luciferase reporter gene assay. In kind it is functional, organism-based. To be noted: Huh-7, 48 h. The method, boiled down:
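Huh-7 cells seeded 5000/well, incubated overnight at 37 °C, then given compound (1.56–50 μM final, 2-fold series in DMEM with 10% FCS). Dengue 2 renilla luciferase reporter virus (MOI 10) added 4 h later. After 48 h at 37 °C, cells lysed and renilla luminescence read with coelenterazine. At least four wells per concentration, expressed relative to DMSO control. EC50 by nonlinear regression.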

Regarding `CCCC[C@H](NC(=O)[C@H](CCCCN)NC(=O)[C@H](CCCNC(=N)N)NC(=O)c1ccc(/C=C2\SC(=S)N(CCOC(C)=O)C2=O)cc1)C(N)=O`, the values for the inhibition (in series [1]; with Dengue virus; in the series with West Nile virus) were 22.8%, 89.3% and 22.4%, respectively.
With `CCCC[C@@H](NC(=O)[C@@H](CCCCN)NC(=O)[C@@H](CCCNC(=N)N)NC(=O)c1ccc(/C=C2\SC(=O)N(Cc3ccccc3)C2=O)cc1)C(N)=O`, the inhibition in series [1] came to 11.1%; in the series with Dengue virus it was 73.9%; in the series with West Nile virus it was 47.5%. Further, the Papp in series [2] came out at 0.29 ×10⁻⁶ cm/s.
With `CCCC[C@H](NC(=O)[C@H](CCCCN)NC(=O)[C@H](CCCNC(=N)N)NC(=O)CC1SC(=S)N(Cc2ccc(OC)cc2)C1=O)C(N)=O` (stereo not given in full), the inhibition in series [1] was 76.8%; with Dengue virus, 23%. The inhibition entry in the series on West Nile virus is “inactive”. Moreover, in the series on dengue virus type 2, the EC50 is 30.3 µM.
On to `CCCC[C@H](NC(=O)[C@H](CCCCN)NC(=O)[C@H](CCCNC(=N)N)NC(=O)c1ccc(/C=C2\SC(=S)N(CC)C2=O)cc1)C(N)=O`, for which the inhibition in series [1] was 13.6%; in the series with Dengue virus, 93.4%; with West Nile virus, 45.4%.
In the same order, the values of `N=C(N)NCCC[C@H](NC(=O)c1ccc(/C=C2\SC(=O)N(Cc3ccccc3)C2=O)cc1)C(=O)N[C@@H](CCCCN)C(N)=O` are “inactive”, 83.1% and 76.2%.
In the same order, the values of `CCCC[C@H](NC(=O)[C@H](CCCCN)NC(=O)[C@H](CCCNC(=N)N)NC(=O)c1ccc(/C=C2\SC(=S)N(c3ccccc3)C2=O)cc1)C(N)=O` are 14.2%, 90% and 37.8%.
Taken in the same sequence, the figures for `CCCC[C@H](NC(=O)c1ccc(/C=C2\SC(=O)N(Cc3ccccc3)C2=O)cc1)C(=O)N[C@@H](CCCCN)C(=O)N[C@@H](CCCNC(=N)N)C(N)=O` were 6.3%, 66.8% and 60.3%.
For `CCCC[C@H](NC(=O)[C@H](CCCCN)NC(=O)[C@H](CCCNC(=N)N)NC(=O)c1ccc(/C=C2\SC(=S)N(C(C)C)C2=O)cc1)C(N)=O`, the inhibition in series [1] worked out at 12%; in the series on Dengue virus, 94.4%; in the series with West Nile virus, 63.7%.
In the same order, the values of `N=C(N)NCCC[C@H](NC(=O)c1ccc(/C=C2\SC(=O)N(Cc3ccccc3)C2=O)cc1)C(N)=O` are 13.2%, 32.4% and 16.9%.
On to `CCCC[C@H](NC(=O)[C@H](CCCCN)NC(=O)[C@H](CCCNC(=N)N)NC(=O)c1ccc(/C=C2\SC(=S)N(c3ccc(OC)cc3)C2=O)cc1)C(N)=O`, for which the inhibition in series [1] came to 8.5%; in the series with Dengue virus, 92.5%; in the series on West Nile virus, 42.9%. Besides, the Papp in series [2] is 0.59 ×10⁻⁶ cm/s. In addition, the EC50 in the series with dengue virus type 2 is 42.5 µM.
Turning to `C=CCN1C(=O)S/C(=C\c2ccc(C(=O)N[C@@H](CCCNC(=N)N)C(=O)N[C@@H](CCCCN)C(=O)N[C@@H](CCCC)C(N)=O)cc2)C1=O`, the inhibition in series [1] is 12.5%; in the series on Dengue virus, 93.2%; with West Nile virus, 33.2%.
For the compound `CCCC[C@H](NC(=O)[C@H](CCCCN)NC(=O)[C@H](CCCCN)NC(=O)c1ccc(/C=C2\SC(=O)N(Cc3ccccc3)C2=O)cc1)C(N)=O`, the figures for the inhibition (in series [1]; with Dengue virus; with West Nile virus) were 16.7%, 83% and 36.9%, respectively.
Taken in the same sequence, the figures for `CCCC[C@H](NC(=O)[C@H](CCCC)NC(=O)[C@H](CCCNC(=N)N)NC(=O)c1ccc(/C=C2\SC(=O)N(Cc3ccccc3)C2=O)cc1)C(N)=O` were 8.3%, 81.4% and 88.3%.
Regarding `CCCC[C@H](NC(=O)[C@H](CCCCN)NC(=O)[C@H](CCCNC(=N)N)NC(=O)c1ccc(/C=C2\SC(=O)N(CCO)C2=O)cc1)C(N)=O`, the inhibition in series [1] worked out at 11.8%; in the series on Dengue virus, 95.9%; in the series on West Nile virus, 26.5%. In addition, in the series on dengue virus type 2, the concentration giving a half-maximal response (EC50) was over 50 µM.
As to `CCCC[C@H](NC(=O)[C@H](CCCNC(=N)N)NC(=O)[C@H](CCCCN)NC(=O)c1ccc(/C=C2\SC(=O)N(Cc3ccccc3)C2=O)cc1)C(N)=O`, the inhibition in series [1] was found to be 10.2%; in the series on Dengue virus it was 72.1%; with West Nile virus, 60.9%.
In the same order, the values of `CCCC[C@H](NC(=O)[C@H](CCCCN)NC(=O)[C@H](CCCNC(=N)N)NC(=O)c1ccc(/C=C2\SC(=S)N(c3ccc(C)cc3)C2=O)cc1)C(N)=O` are 10.2%, 95% and 50.9%.
In the same order, the values of `CCCC[C@H](NC(=O)[C@H](CCCCN)NC(=O)[C@H](CCCNC(=N)N)NC(=O)c1ccc(/C=C2\SC(=O)N(C(C)C)C2=O)cc1)C(N)=O` are 10.6%, 95.8% and 30.9%.
Consider `CCCC[C@H](NC(=O)[C@H](CCCCN)NC(=O)[C@H](CCCNC(=N)N)NC(=O)CN1C(=O)/C(=C/c2ccc(OC)c(OC)c2)SC1=S)C(N)=O`, for which the inhibition in series [1] came to 13.8%; in the series on Dengue virus it was 46.5%; in the series on West Nile virus, 30.2%.
Consider `CCCC[C@H](NC(=O)[C@H](CCCCN)NC(=O)[C@H](CCCNC(=N)N)NC(=O)c1cccc(/C=C2\SC(=S)NC2=O)c1)C(N)=O`, for which the inhibition in series [1] is 17.6%; in the series with Dengue virus it was 75.2%; with West Nile virus it was 34.6%. Besides, in the series on dengue virus type 2, the EC50 was over 50 µM.
Regarding `CCCC[C@H](NC(=O)[C@H](CCCCN)NC(=O)[C@H](CCCNC(=N)N)NC(=O)c1ccc(/C=C2\SC(=S)N(CCC)C2=O)cc1)C(N)=O`, the inhibition in series [1] turned out to be 11%; in the series on Dengue virus it was 94.2%; with West Nile virus it was 52.7%.
Taken in the same sequence, the figures for `CCCC[C@H](NC(=O)[C@H](CCCCN)NC(=O)[C@H](CCCNC(=N)N)NC(=O)c1ccc(/C=C2\SC(=S)N(C3CC3)C2=O)cc1)C(N)=O` were 6.3%, 94.6% and 46.4%.
Taken in the same sequence, the figures for `CCCC[C@H](NC(=O)[C@H](CCCCN)NC(=O)[C@H](CCCNC(=N)N)NC(=O)c1ccc(/C=C2\SC(=O)N(CCC)C2=O)cc1)C(N)=O` were “inactive”, 94.5% and 33.6%.
Taken in the same sequence, the figures for `CCCC[C@H](NC(=O)[C@H](CCCCN)NC(=O)[C@H](CCCNC(=N)N)NC(=O)c1ccc(/C=C2\SC(=S)N(CC3CCCO3)C2=O)cc1)C(N)=O` (stereo not given in full) were 13.3%, 93.3% and 53.4%.
On to `CCCC[C@H](NC(=O)[C@H](CCCCN)NC(=O)[C@H](CCCNC(=N)N)NC(=O)[C@H](Cc1ccccc1)N1C(=O)/C(=C/c2ccc(OC)c(OC)c2)SC1=S)C(N)=O`, for which the figures for the inhibition (in series [1]; in the series on Dengue virus; with West Nile virus) were 18.9%, 60.8% and 25%, respectively. In addition, the EC50 in the series with dengue virus type 2 is over 50 µM.
As to `CCCC[C@H](NC(=O)[C@H](CCCNC(=N)N)NC(=O)[C@H](CCCNC(=N)N)NC(=O)c1ccc(/C=C2\SC(=O)N(Cc3ccccc3)C2=O)cc1)C(N)=O`, the inhibition amounted to 13.7% in series [1], 92.7% with Dengue virus and 74% in the series with West Nile virus.
In the same order, the values of `CCCC[C@H](NC(=O)[C@H](CCCCN)NC(=O)[C@H](CCCNC(=N)N)NC(=O)c1ccc(/C=C2\NC(=S)N(Cc3ccccc3)C2=O)cc1)C(N)=O` are 11.4%, 83.5% and 29.2%.
Take `CCCC[C@H](NC(=O)[C@H](CCCCN)NC(=O)[C@H](CCCNC(=N)N)NC(=O)c1ccc(/C=C2\SC(=O)N(c3ccc(C)cc3)C2=O)cc1)C(N)=O`: the results for the inhibition (in series [1]; in the series on Dengue virus; in the series on West Nile virus) were 13.8%, 93.8% and 42.4%, respectively. Besides, the Papp in series [2] was found to be 0.66 ×10⁻⁶ cm/s.
As to `O=C(O)c1ccc(/C=C2\SC(=O)N(Cc3ccccc3)C2=O)cc1`, the results for the inhibition (in series [1]; in the series with Dengue virus; in the series on West Nile virus) were 12.2%, 30.7% and 22.1%, respectively.
In the same order, the values of `CCCC[C@H](NC(=O)[C@H](CCCCN)NC(=O)[C@H](CCCNC(=N)N)NC(=O)c1ccc(/C=C2\NC(=S)N(c3ccccc3)C2=O)cc1)C(N)=O` are 18%, 85.2% and 44.1%.
Taken in the same sequence, the figures for `CCCC[C@H](NC(=O)[C@H](CCCCN)NC(=O)[C@H](CCCNC(=N)N)NC(=O)c1ccc(/C=C2\SC(=O)N(CC)C2=O)cc1)C(N)=O` were 19%, 96.5% and 48.5%.
Consider `CCCC[C@H](NC(=O)[C@H](CCCCN)NC(=O)[C@H](CCCNC(=N)N)NC(=O)c1ccc(/C=C2\SC(=S)N(CCO)C2=O)cc1)C(N)=O`, for which the inhibition in series [1] was 12.9%; in the series with Dengue virus, 90.3%; in the series with West Nile virus, 28.4%. In the series with dengue virus type 2, the EC50 was over 50 µM.
As to `CCCC[C@H](NC(=O)[C@H](CCCCN)NC(=O)[C@H](CCCNC(=N)N)NC(=O)c1ccc(/C=C2\SC(=S)N(c3ccc(F)cc3)C2=O)cc1)C(N)=O`, the figures for the inhibition (in series [1]; with Dengue virus; with West Nile virus) were 6.5%, 89.7% and 35.5%, respectively.
